Data taken from ChEMBL document CHEMBL4339192, “De Novo Designed Amphipathic α-Helical Antimicrobial Peptides Incorporating Dab and Dap Residues on the Polar Face To Treat the Gram-Negative Pathogen, Acinetobacter baumannii” (J Med Chem, 2019).
Values after ≈ are worked out from the molar mass of the structure shown. Where a SMILES comes first, the peptide text is derived from it. [ ]: non-standard residue; d: D form.

Tests used:
Assay type in all cases: functional
Acinetobacter baumannii [1] = assay: Antibacterial activity against polymyxin B/colistin-resistant Acinetobacter baumannii M89949 measured after 24 hrs by microtiter dilution method
Summary of the method: (§1)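 Broth microdilution in Mueller-Hinton (MH) medium. […] Plates were incubated 24 h at 37 °C. MIC was the lowest peptide concentration that inhibited growth, based on three sets of replicates.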

Acinetobacter baumannii [2] = assay: Antibacterial activity against polymyxin B/colistin-resistant Acinetobacter baumannii M89952 measured after 24 hrs by microtiter dilution method; summary of the method: as §1
Acinetobacter baumannii [3] = assay: Antibacterial activity against polymyxin B/colistin-resistant Acinetobacter baumannii M89941 measured after 24 hrs by microtiter dilution method; summary of the method: as §1
Acinetobacter baumannii [4] = assay: Antibacterial activity against polymyxin B/colistin-resistant Acinetobacter baumannii M89963 measured after 24 hrs by microtiter dilution method; summary of the method: as §1
Acinetobacter baumannii [5] = assay: Antibacterial activity against polymyxin B/colistin-resistant Acinetobacter baumannii M89951 measured after 24 hrs by microtiter dilution method; summary of the method: as §1
Acinetobacter baumannii [6] = assay: Antibacterial activity against polymyxin B/colistin-resistant Acinetobacter baumannii M89953 measured after 24 hrs by microtiter dilution method; summary of the method: as §1
Acinetobacter baumannii [7] = assay: Antibacterial activity against polymyxin B/colistin-resistant Acinetobacter baumannii M89955 measured after 24 hrs by microtiter dilution method; summary of the method: as §1
Acinetobacter baumannii [8] = assay: Antibacterial activity against Acinetobacter baumannii 649 measured after 24 hrs in presence of 25% human serum by microtiter dilution method; conditions: Acinetobacter baumannii, 649, 24 h
Summary of the method: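 Blood strain 649 was tested by MH broth microdilution with and without 25% (v/v) human serum added to the medium. The test used a final inoculum of 5 × 10^5 cfu/mL and incubation at 37 °C. The ratio is the MIC in serum over the MIC in MH alone.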

Acinetobacter baumannii [9] = assay: Antibacterial activity against Acinetobacter baumannii isolate 1001611 measured after 24 hrs by microtiter dilution method; conditions: isolate 1001611, 24 h; summary of the method: as §1
Acinetobacter baumannii [10] = assay: Antibacterial activity against Acinetobacter baumannii isolate 1021371 measured after 24 hrs by microtiter dilution method; conditions: isolate 1021371, 24 h; summary of the method: as §1
Acinetobacter baumannii [11] = assay: Antibacterial activity against Acinetobacter baumannii 649 measured after 24 hrs by microtiter dilution method; conditions: Acinetobacter baumannii, 649, 24 h; summary of the method: as §1
Acinetobacter baumannii [12] = assay: Antibacterial activity against Acinetobacter baumannii isolate 1018887 measured after 24 hrs by microtiter dilution method; conditions: isolate 1018887, 24 h; summary of the method: as §1
Acinetobacter baumannii [13] = assay: Antibacterial activity against Acinetobacter baumannii isolate 964304 measured after 24 hrs by microtiter dilution method; conditions: isolate 964304, 24 h; summary of the method: as §1
Acinetobacter baumannii [14] = assay: Antibacterial activity against Acinetobacter baumannii isolate 1010245 measured after 24 hrs by microtiter dilution method; conditions: isolate 1010245, 24 h; summary of the method: as §1
Acinetobacter baumannii [15] = assay: Antibacterial activity against Acinetobacter baumannii isolate 1017395 measured after 24 hrs by microtiter dilution method; conditions: isolate 1017395, 24 h; summary of the method: as §1
Acinetobacter baumannii [16] = assay: Antibacterial activity against Acinetobacter baumannii isolate 1035794 measured after 24 hrs by microtiter dilution method; conditions: isolate 1035794, 24 h; summary of the method: as §1
Acinetobacter baumannii [17] = assay: Antibacterial activity against Acinetobacter baumannii isolate 9383370 measured after 24 hrs by microtiter dilution method; conditions: isolate 9383370, 24 h; summary of the method: as §1
Acinetobacter baumannii [18] = assay: Antibacterial activity against Acinetobacter baumannii isolate 1010282 measured after 24 hrs by microtiter dilution method; conditions: isolate 1010282, 24 h; summary of the method: as §1
Acinetobacter baumannii [19] = assay: Antibacterial activity against Acinetobacter baumannii isolate 961997 measured after 24 hrs by microtiter dilution method; conditions: isolate 961997, 24 h; summary of the method: as §1
Acinetobacter baumannii [20] = assay: Antibacterial activity against Acinetobacter baumannii isolate 981650 measured after 24 hrs by microtiter dilution method; conditions: isolate 981650, 24 h; summary of the method: as §1
Acinetobacter baumannii [21] = assay: Antibacterial activity against Acinetobacter baumannii isolate 1002956 measured after 24 hrs by microtiter dilution method; conditions: isolate 1002956, 24 h; summary of the method: as §1
Acinetobacter baumannii [22] = assay: Antibacterial activity against Acinetobacter baumannii isolate 968886 measured after 24 hrs by microtiter dilution method; conditions: isolate 968886, 24 h; summary of the method: as §1
Acinetobacter baumannii [23] = assay: Antibacterial activity against Acinetobacter baumannii isolate 977751 measured after 24 hrs by microtiter dilution method; conditions: isolate 977751, 24 h; summary of the method: as §1
Acinetobacter baumannii [24] = assay: Antibacterial activity against Acinetobacter baumannii isolate 1035166 measured after 24 hrs by microtiter dilution method; conditions: isolate 1035166, 24 h; summary of the method: as §1
Acinetobacter baumannii [25] = assay: Antibacterial activity against Acinetobacter baumannii isolate 965463 measured after 24 hrs by microtiter dilution method; conditions: isolate 965463, 24 h; summary of the method: as §1
Acinetobacter baumannii [26] = assay: Antibacterial activity against Acinetobacter baumannii isolate 952654 measured after 24 hrs by microtiter dilution method; conditions: isolate 952654, 24 h; summary of the method: as §1
Acinetobacter baumannii [27] = assay: Antibacterial activity against Acinetobacter baumannii isolate 963659 measured after 24 hrs by microtiter dilution method; conditions: isolate 963659, 24 h; summary of the method: as §1

With COLISTIN the MIC (Acinetobacter baumannii [1]) was over 28 µM, the MIC (Acinetobacter baumannii [2]) was over 28 µM and the MIC (Acinetobacter baumannii [3]) was over 28 µM. For the same compound, the MIC (Acinetobacter baumannii [4]) was over 28 µM, the MIC (Acinetobacter baumannii [5]) was over 28 µM and the MIC (Acinetobacter baumannii [6]) was over 28 µM. It also gave an MIC (Acinetobacter baumannii [7]) of over 28 µM.

With CC(=O)N[C@H](CCCCN)C(=O)N[C@H](CC(C)C)C(=O)N[C@H](CCCCN)C(=O)N[C@H](CO)C(=O)N[C@H](CC(C)C)C(=O)N[C@H](CC(C)C)C(=O)N[C@H](CCCCN)C(=O)N[C@@H](C(=O)N[C@H](CC(C)C)C(=O)N[C@H](CO)C(=O)N[C@H](CCCCN)C(=O)N[C@H](C)C(=O)N[C@H](CCCCN)C(=O)N[C@H](C)C(=O)N[C@H](C)C(=O)N[C@H](CCCCN)C(=O)N[C@H](CC(C)C)C(=O)N[C@H](CCCCN)C(=O)N[C@@H](C(=O)N[C@H](CC(C)C)C(=O)N[C@H](CC(C)C)C(=O)N[C@H](CCCCN)C(=O)N[C@H](C)C(=O)N[C@H](CC(C)C)C(=O)N[C@H](CO)C(=O)N[C@H](CCCCN)C(N)=O)[C@H](C)O)[C@H](C)O (Ac-[dK][dL][dK][dS][dL][dL][dK][dT][dL][dS][dK][dA][dK][dA][dA][dK][dL][dK][dT][dL][dL][dK][dA][dL][dS][dK]-NH2) the MIC (Acinetobacter baumannii [1]; M89949, 24 h) was 0.7 µM (≈ 2.01 µg/mL), the MIC (Acinetobacter baumannii [8]) was 0.3 µM and the MIC (Acinetobacter baumannii [9]) was 0.7 µM (≈ 2.01 µg/mL). The MIC (Acinetobacter baumannii [2]; M89952, 24 h) was 0.7 µM (≈ 2.01 µg/mL), the MIC (Acinetobacter baumannii [10]) was 0.7 µM (≈ 2.01 µg/mL) and the MIC (Acinetobacter baumannii [3]; M89941, 24 h) was 0.3 µM (≈ 0.86 µg/mL). For the same compound, the MIC (Acinetobacter baumannii [11]) was 0.3 µM (≈ 0.86 µg/mL), the MIC (Acinetobacter baumannii [12]) was 0.7 µM (≈ 2.01 µg/mL) and the MIC (Acinetobacter baumannii [13]) was 1.4 µM (≈ 4.01 µg/mL). It also gave an MIC (Acinetobacter baumannii [4]; M89963, 24 h) of 0.7 µM (≈ 2.01 µg/mL), an MIC (Acinetobacter baumannii [14]) of 0.7 µM (≈ 2.01 µg/mL) and an MIC (Acinetobacter baumannii [15]) of 0.7 µM (≈ 2.01 µg/mL). The MIC (Acinetobacter baumannii [16]) was 0.7 µM (≈ 2.01 µg/mL), the MIC (Acinetobacter baumannii [17]) was 0.7 µM (≈ 2.01 µg/mL) and the MIC (Acinetobacter baumannii [18]) was 0.7 µM (≈ 2.01 µg/mL). The MIC (Acinetobacter baumannii [19]) was 1.4 µM (≈ 4.01 µg/mL), the MIC (Acinetobacter baumannii [5]; M89951, 24 h) was 0.3 µM (≈ 0.86 µg/mL) and the MIC (Acinetobacter baumannii [20]) was 0.7 µM (≈ 2.01 µg/mL). For the same compound, the MIC (Acinetobacter baumannii [21]) was 0.3 µM (≈ 0.86 µg/mL), the MIC (Acinetobacter baumannii [22]) was 0.7 µM (≈ 2.01 µg/mL) and the MIC (Acinetobacter baumannii [23]) was 0.3 µM (≈ 0.86 µg/mL). It also gave an MIC (Acinetobacter baumannii [6]; M89953, 24 h) of 0.7 µM (≈ 2.01 µg/mL), an MIC (Acinetobacter baumannii [24]) of 0.7 µM (≈ 2.01 µg/mL) and an MIC (Acinetobacter baumannii [25]) of 0.7 µM (≈ 2.01 µg/mL). The MIC (Acinetobacter baumannii [26]) was 0.7 µM (≈ 2.01 µg/mL), the MIC (Acinetobacter baumannii [27]) was 0.7 µM (≈ 2.01 µg/mL) and the MIC (Acinetobacter baumannii [7]; M89955, 24 h) was 0.3 µM (≈ 0.86 µg/mL).
